In ChEMBL document CHEMBL1124364, “3-Sulfonyl-1-carba-1-dethiacephems” (1989) one finds MIC data, which are given here for seven compounds.

Values after ≈ are worked out from the molar mass of the structure shown.

Type in all cases: functional
Assay [1] concerns Enterobacter cloacae. Nature of the assay: Minimum inhibitory concentration against Enterobacter cloacae (265A beta-lactamase containing). The following applies: Enterobacter cloacae; read-out: MIC. In outline:
(§1)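 Agar dilution: compounds diluted in 0.1 M phosphate buffer pH 7.0 and incorporated into Mueller-Hinton agar with 1% Bacto-Supplement C at 50 °C. Fresh overnight cultures diluted to about 1×10^4 cells/µL; 1 µL spotted on plates. Incubated overnight at 35 °C in ambient air. MIC taken as the lowest concentration preventing visible growth.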

Assay [2] has as its system Enterobacter cloacae. The assay is described as follows: Minimum inhibitory concentration against Enterobacter cloacae (EB5). The following applies: Enterobacter cloacae; read-out: MIC. In outline: as §1
The subject of assay [3] is Escherichia coli. Nature of the assay: Minimum inhibitory concentration against Escherichia coli (EC14). Particulars: Escherichia coli; read-out: MIC. In outline: as §1
Assay [4] has as its system Escherichia coli. The assay is described as follows: Minimum inhibitory concentration against Escherichia coli (TEM beta-lactamase containing). Particulars: Escherichia coli; read-out: MIC. Put shortly:
as §1

Another assay relates to Haemophilus influenzae. Nature of the assay: Minimum inhibitory concentration against Haemophilus influenzae (C.L.). In outline: as §1
The test system of assay [5] is Klebsiella. Nature of the assay: Minimum inhibitory concentration against Klebsiella (KAE beta-lactamase containing). The following applies: Klebsiella; read-out: MIC. Put shortly: as §1
For assay [6], the system named is Klebsiella. Nature of the assay: Minimum inhibitory concentration against Klebsiella (X26). Particulars: Klebsiella; read-out: MIC. Put shortly: as §1
The subject of the next assay is Morganella morganii. The assay is described as follows: Minimum inhibitory concentration against Proteus morganii (PR 15). The following applies: Morganella morganii; read-out: MIC. Put shortly:
as §1

Another assay has as its system Pseudomonas aeruginosa. Nature of the assay: Minimum inhibitory concentration against Pseudomonas aeruginosa (X528). Particulars: Pseudomonas aeruginosa; read-out: MIC. Put shortly: as §1
The test system of another assay is Providencia rettgeri. Nature of the assay: Minimum inhibitory concentration against Proteus rettgeri (C24). The following applies: Providencia rettgeri; read-out: MIC. Put shortly:
as §1

Another assay concerns Salmonella. The assay is described as follows: Minimum inhibitory concentration against Salmonella (X514). Put shortly:
as §1

Assay [7] deals with Staphylococcus epidermidis. The assay is described as follows: Minimum inhibitory concentration against Staphylococcus epidermidis (222). Particulars: Staphylococcus epidermidis; read-out: MIC. Put shortly:
as §1

The test system of another assay is Streptococcus pyogenes. Nature of the assay: Minimum inhibitory concentration against Streptococcus pyogenes (C203). Put shortly: as §1
Another assay concerns Streptococcus pneumoniae. The assay is described as follows: Minimum inhibitory concentration against Streptococcus pneumoniae (PARK). Put shortly:
as §1

For the next assay, the system named is Staphylococcus aureus. The assay is described as follows: Minimum inhibitory concentration against Staphylococcus aureus (X1.1). The following applies: Staphylococcus aureus; read-out: MIC. Put shortly:
as §1

Setting [8] is: Haemophilus influenzae, read-out: MIC.
Setting [9] is: Streptococcus pyogenes, read-out: MIC.
Setting [10] is: Streptococcus pneumoniae, read-out: MIC.

Consider `CO/N=C(/C(=O)N[C@@H]1C(=O)N2C(C(=O)O)=C(S(=O)(=O)C(C)C)CC[C@H]12)c1csc(N)n1`, for which the MIC in the assay with Enterobacter cloacae [1] was greater than 128 µg/mL; in the assay on Enterobacter cloacae [2] it was 1 µg/mL (≈ 2.12 µM); in the assay with Escherichia coli [3], 0.25 µg/mL (≈ 0.53 µM); with Escherichia coli [4], 1 µg/mL (≈ 2.12 µM); in the assay on Haemophilus influenzae (setting [8]) it was 0.5 µg/mL (≈ 1.06 µM); with Klebsiella [5], greater than 128 µg/mL. For the same compound, the MIC with Klebsiella [6] was 0.125 µg/mL (≈ 0.265 µM); in the assay with Morganella morganii, 4 µg/mL (≈ 8.48 µM); in the assay with Pseudomonas aeruginosa, greater than 128 µg/mL; in the assay on Providencia rettgeri, 0.25 µg/mL (≈ 0.53 µM); in the assay with Salmonella (Salmonella, read-out: MIC), 0.06 µg/mL (≈ 0.127 µM); in assay [7], 16 µg/mL (≈ 33.9 µM). Further, the MIC worked out at 2 µg/mL (≈ 4.24 µM) in the assay on Streptococcus pyogenes (setting [9]), 0.06 µg/mL (≈ 0.127 µM) with Streptococcus pneumoniae (setting [10]) and 8 µg/mL (≈ 17 µM) in the assay on Staphylococcus aureus.
Turning to `CO/N=C(/C(=O)N[C@@H]1C(=O)N2C(C(=O)O)=C(S(=O)(=O)C3CC3)CC[C@H]12)c1csc(N)n1`, the MIC with Enterobacter cloacae [1] is greater than 128 µg/mL; with Enterobacter cloacae [2], 0.5 µg/mL (≈ 1.06 µM); in the assay on Escherichia coli [3] it was 0.06 µg/mL (≈ 0.128 µM); in the assay with Escherichia coli [4], 0.5 µg/mL (≈ 1.06 µM); in the assay on Haemophilus influenzae (setting [8]), 0.25 µg/mL (≈ 0.532 µM); with Klebsiella [5], greater than 128 µg/mL. The MIC in the assay with Klebsiella [6] was 0.06 µg/mL (≈ 0.128 µM); in the assay on Morganella morganii, 2 µg/mL (≈ 4.26 µM); in the assay on Pseudomonas aeruginosa it was greater than 128 µg/mL; with Providencia rettgeri, 1 µg/mL (≈ 2.13 µM); with Salmonella (Salmonella, read-out: MIC), 0.125 µg/mL (≈ 0.266 µM); in assay [7], 8 µg/mL (≈ 17 µM). Moreover, the MIC came out at 0.015 µg/mL (≈ 0.0319 µM) with Streptococcus pyogenes (setting [9]), 0.03 µg/mL (≈ 0.0639 µM) in the assay with Streptococcus pneumoniae (setting [10]) and 4 µg/mL (≈ 8.52 µM) with Staphylococcus aureus.
As to `CO/N=C(/C(=O)N[C@@H]1C(=O)N2C(C(=O)O)=C(S(=O)(=O)c3c(C)noc3C)CC[C@H]12)c1csc(N)n1`, the MIC is greater than 128 µg/mL with Enterobacter cloacae [1]; 8 µg/mL (≈ 15.3 µM) in the assay on Enterobacter cloacae [2]; 2 µg/mL (≈ 3.81 µM) with Escherichia coli [3]; 8 µg/mL (≈ 15.3 µM) in the assay with Escherichia coli [4]; 0.25 µg/mL (≈ 0.477 µM) in the assay with Haemophilus influenzae (setting [8]); greater than 128 µg/mL in the assay on Klebsiella [5]. The MIC with Klebsiella [6] is 1 µg/mL (≈ 1.91 µM); in the assay on Morganella morganii, 2 µg/mL (≈ 3.81 µM); with Pseudomonas aeruginosa it was greater than 128 µg/mL; in the assay with Providencia rettgeri, 16 µg/mL (≈ 30.5 µM); in the assay on Salmonella (Salmonella, read-out: MIC), 4 µg/mL (≈ 7.63 µM); in assay [7], 8 µg/mL (≈ 15.3 µM). Besides, the MIC came out at 0.03 µg/mL (≈ 0.0572 µM) with Streptococcus pyogenes (setting [9]), 0.03 µg/mL (≈ 0.0572 µM) in the assay on Streptococcus pneumoniae (setting [10]) and 4 µg/mL (≈ 7.63 µM) in the assay with Staphylococcus aureus.
With `CS(=O)(=O)C1=C(C(=O)O)N2C(=O)[C@@H](NC(=O)COc3ccccc3)[C@H]2CC1` (stereo in doubt; 7), the MIC is greater than 128 µg/mL in the assay on Enterobacter cloacae [1]; greater than 128 µg/mL in the assay on Enterobacter cloacae [2]; 4 µg/mL (≈ 10.1 µM) with Escherichia coli [3]; greater than 128 µg/mL with Escherichia coli [4]; 16 µg/mL (≈ 40.6 µM) against Haemophilus influenzae; greater than 128 µg/mL in the assay on Klebsiella [5]. For the same compound, the MIC was 8 µg/mL (≈ 20.3 µM) in the assay with Klebsiella [6]; greater than 128 µg/mL in the assay on Morganella morganii; greater than 128 µg/mL in the assay on Pseudomonas aeruginosa; greater than 128 µg/mL in the assay on Providencia rettgeri; 8 µg/mL (≈ 20.3 µM) against Salmonella; 0.5 µg/mL (≈ 1.27 µM) in assay [7]. Besides, the MIC in the assay on Streptococcus pyogenes worked out at 0.015 µg/mL (≈ 0.038 µM); against Streptococcus pneumoniae, 0.06 µg/mL (≈ 0.152 µM); with Staphylococcus aureus it was 0.25 µg/mL (≈ 0.634 µM).
On to `N[C@@H](C(=O)N[C@@H]1C(=O)N2C(C(=O)O)=C(Cl)CS[C@H]12)c1ccccc1` [CEFACLOR ANHYDROUS], for which the MIC is greater than 128 µg/mL in the assay with Enterobacter cloacae [1]; 16 µg/mL (≈ 43.5 µM) with Enterobacter cloacae [2]; 0.5 µg/mL (≈ 1.36 µM) in the assay on Escherichia coli [3]; 1 µg/mL (≈ 2.72 µM) in the assay on Escherichia coli [4]; 2 µg/mL (≈ 5.44 µM) in the assay on Haemophilus influenzae (setting [8]); greater than 128 µg/mL in the assay with Klebsiella [5]. Also, the MIC is 0.25 µg/mL (≈ 0.68 µM) in the assay on Klebsiella [6]; greater than 128 µg/mL in the assay with Morganella morganii; greater than 128 µg/mL in the assay with Pseudomonas aeruginosa; 64 µg/mL (≈ 174 µM) in the assay with Providencia rettgeri; 2 µg/mL (≈ 5.44 µM) with Salmonella (Salmonella, read-out: MIC); 4 µg/mL (≈ 10.9 µM) in assay [7]. The MIC in the assay with Streptococcus pyogenes (setting [9]) worked out at 0.25 µg/mL (≈ 0.68 µM); in the assay with Streptococcus pneumoniae (setting [10]), 1 µg/mL (≈ 2.72 µM); in the assay on Staphylococcus aureus, 2 µg/mL (≈ 5.44 µM).
In the case of `CCCS(=O)(=O)C1=C(C(=O)O)N2C(=O)[C@@H](NC(=O)/C(=N/OC)c3csc(N)n3)[C@H]2CC1`, the MIC with Enterobacter cloacae [1] is greater than 128 µg/mL; in the assay on Enterobacter cloacae [2], 1 µg/mL (≈ 2.12 µM); in the assay with Escherichia coli [3], 0.125 µg/mL (≈ 0.265 µM); with Escherichia coli [4] it was 1 µg/mL (≈ 2.12 µM); with Haemophilus influenzae (setting [8]) it was 0.25 µg/mL (≈ 0.53 µM); with Klebsiella [5], greater than 128 µg/mL. Moreover, the MIC with Klebsiella [6] is 0.125 µg/mL (≈ 0.265 µM); in the assay on Morganella morganii it was 2 µg/mL (≈ 4.24 µM); in the assay with Pseudomonas aeruginosa, greater than 128 µg/mL; with Providencia rettgeri it was 4 µg/mL (≈ 8.48 µM); with Salmonella (Salmonella, read-out: MIC), 0.125 µg/mL (≈ 0.265 µM); in assay [7] it was 8 µg/mL (≈ 17 µM). Moreover, the MIC with Streptococcus pyogenes (setting [9]) is 0.03 µg/mL (≈ 0.0636 µM); in the assay with Streptococcus pneumoniae (setting [10]) it was 0.03 µg/mL (≈ 0.0636 µM); with Staphylococcus aureus, 8 µg/mL (≈ 17 µM).
As for `CO/N=C(/C(=O)N[C@@H]1C(=O)N2C(C(=O)O)=C(S(=O)(=O)c3ccccc3)CC[C@H]12)c1csc(N)n1`, the MIC with Enterobacter cloacae [1] was greater than 128 µg/mL; in the assay with Enterobacter cloacae [2] it was 8 µg/mL (≈ 15.8 µM); with Escherichia coli [3], 2 µg/mL (≈ 3.96 µM); in the assay on Escherichia coli [4], 8 µg/mL (≈ 15.8 µM); in the assay on Haemophilus influenzae (setting [8]) it was 0.25 µg/mL (≈ 0.495 µM); with Klebsiella [5], greater than 128 µg/mL. For the same compound, the MIC with Klebsiella [6] was 1 µg/mL (≈ 1.98 µM); in the assay with Morganella morganii, greater than 128 µg/mL; in the assay with Pseudomonas aeruginosa it was greater than 128 µg/mL; in the assay with Providencia rettgeri it was 1 µg/mL (≈ 1.98 µM); in the assay with Salmonella (Salmonella, read-out: MIC) it was 0.25 µg/mL (≈ 0.495 µM); in assay [7], 16 µg/mL (≈ 31.6 µM). In addition, the MIC stood at 1 µg/mL (≈ 1.98 µM) in the assay on Streptococcus pyogenes (setting [9]), 0.06 µg/mL (≈ 0.119 µM) in the assay on Streptococcus pneumoniae (setting [10]) and 8 µg/mL (≈ 15.8 µM) in the assay on Staphylococcus aureus.
